Experimental data: ChEMBL document CHEMBL1125241, “Structure-activity relationship of quinazolinedione inhibitors of calcium-independent phosphodiesterase” (J Med Chem, 1991)
pIC50: −log10 of the molar value.

Experiments:
[1] = Inhibition of phosphodiesterase 4 from guinea pig lung; set-up: species or system Cavia porcellus
In short: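 Guinea pig lung was homogenized in Bistris buffer (pH 6.5) with 50 μM final PMSF and centrifuged at 12000g at 4 °C. The supernatant went onto DEAE-Sepharose and was eluted with a 0.05–1.0 M sodium acetate gradient, pooling rolipram-sensitive fractions. The assay used 50 mM Tris/10 mM MgCl₂ (pH 7.5) and 1 μM final [³H]cAMP, with compound added in 4% DMSO, for 10 min at 37 °C. Reaction was stopped by boiling; [³H]5'-AMP was separated on boronate gel and counted. IC₅₀ came from 4 log concentrations, each in triplicate.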

Mus musculus [2] = species on record: Mus musculus; test: Inhibition of reserpine-induced hypothermia in mice by peroral dose; assay type: functional; conditions: po, read-out: MED
In short: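 Mice were housed at 18–20 °C, given reserpine 2 mg/kg sc, and kept there 18 h. Rectal temperature was then taken, followed by saline or drug po. Temperatures were re-measured, typically at 0.5, 1.0, 2.0 and 14 h. The value is the minimal effective dose (mg/kg po) that inhibits hypothermia.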

Mus musculus [3] = species on record: Mus musculus; test: Inhibition of immobility in mouse forced swim test by peroral dose; assay type: functional; conditions: po, read-out: MED
In short: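 Compounds were dissolved in saline and given po to mice at 1 mL/100 g. One hour later, mice were put in 1-L beakers of water at 22–24 °C, deep enough that tails could not touch the bottom. Observation followed a 2-min habituation.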

Rattus norvegicus [4] = test: Percentage inhibition of carrageenan-induced rat foot edema at a dose of […] when administered perorally (po).; assay type: functional; conditions: dose 3.2 mg/kg
Rattus norvegicus [5] = test: Percentage inhibition of carrageenan-induced rat foot edema at a dose of 32 mg/kg when administered perorally (po).; assay type: functional
In short: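 Rats were dosed po, and 1 h later 0.05 mL of 2-week-old 1% carrageenan in distilled water was injected into the plantar tissue. Paw volume was measured immediately and 3 h after injection. The increase in foot volume was the individual response.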

| Compound | pIC50 [1] | minimal effective dose (Mus musculus [2]) | minimal effective dose (Mus musculus [3]) | inhibition in vivo at […] (Rattus norvegicus [4]) | inhibition in vivo at 32 mg/kg (Rattus norvegicus [5]) |
| --- | --- | --- | --- | --- | --- |
| CNC(=O)c1cccc(-n2c(=O)n(Cc3ccccc3)c(=O)c3ccccc32)c1 | 4.67 | – | – | – | – |
| CCn1c(=O)c2cccnc2n(-c2cccc(C(=O)OC)c2)c1=O | 4.59 | – | – | – | – |
| COC(=O)c1cccc(-n2c(=O)n(Cc3ccccc3)c(=O)c3cccnc32)c1 | – | 10 µg/kg | 10 µg/kg | 50% | – |
| COC(=O)c1cccc(-n2c(=O)[nH]c(=O)c3ccccc32)c1 | < 4.00 | < 320 µg/kg | – | – | 5% |
| CCn1c(=O)c2ccccc2n(-c2cccc(C(=O)OC)c2)c1=O | 5.42 | – | – | – | 19% |
| CCn1c(=O)c2ccccc2n(-c2cccc([N+](=O)[O-])c2)c1=O [NITRAQUAZONE] | 4.94 | 1 µg/kg | 3200 µg/kg | 43% | – |

The next lines start with results.

| pIC50 [1] | Compound | minimal effective dose (Mus musculus [2]) | minimal effective dose (Mus musculus [3]) | inhibition in vivo at […] (Rattus norvegicus [4]) | inhibition in vivo at 32 mg/kg (Rattus norvegicus [5]) |
| --- | --- | --- | --- | --- | --- |
| 6.05 | COC(=O)c1cccc(-n2c(=O)n(CC3CC4CCC3C4)c(=O)c3cccnc32)c1 (stereo not drawn) | 1 µg/kg | 1000 µg/kg | – | – |
| 5.82 | COC(=O)c1cccc(-n2c(=O)n(CC3CCCC3)c(=O)c3cccnc32)c1 | 3 µg/kg | 1000 µg/kg | – | – |
| 6.64 | COC(=O)c1cccc(-n2c(=O)n(Cc3ccccc3)c(=O)c3ccccc32)c1 | 100 µg/kg | > 32000 µg/kg | – | 25% |
| 6.23 | COc1ccc(C2CNC(=O)C2)cc1OC1CCCC1 (stereo not drawn) [ROLIPRAM] | 0.03 µg/kg | 1780 µg/kg | – | 41% |
